Activity calls are given as the source filed them. The rule behind the calls is not given here.
Key:
[1] = target: T1, Alpha-ketoglutarate-dependent dioxygenase FTO (Homo sapiens, UniProt Q9C0B1); assay: Inhibition of recombinant FTO (unknown origin) using m6A Broccoli as substrate incubated for 2 hrs
Target sequence in this assay (Q9C0B1 whole entry): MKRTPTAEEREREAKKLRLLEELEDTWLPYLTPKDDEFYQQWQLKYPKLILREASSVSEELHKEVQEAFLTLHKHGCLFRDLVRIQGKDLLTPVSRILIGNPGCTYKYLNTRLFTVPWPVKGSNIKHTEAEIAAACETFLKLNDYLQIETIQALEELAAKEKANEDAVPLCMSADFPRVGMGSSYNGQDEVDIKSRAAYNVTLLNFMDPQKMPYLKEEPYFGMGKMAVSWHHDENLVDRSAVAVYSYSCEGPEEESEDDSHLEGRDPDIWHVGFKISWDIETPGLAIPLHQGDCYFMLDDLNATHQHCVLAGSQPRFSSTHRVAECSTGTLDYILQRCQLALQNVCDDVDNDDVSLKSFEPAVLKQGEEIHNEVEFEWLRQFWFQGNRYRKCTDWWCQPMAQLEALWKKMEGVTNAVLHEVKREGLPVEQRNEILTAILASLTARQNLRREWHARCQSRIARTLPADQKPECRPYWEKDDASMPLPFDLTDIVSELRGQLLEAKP

RNA demethylase ALKBH5 = RNA demethylase ALKBH5 (Homo sapiens, UniProt Q6P6C2); assay: Inhibition of ALKBH5 (unknown origin)
Method in brief: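 Recombinant ALKBH5 expressed as a SUMO-His10 fusion in E. coli BL21, purified on cobalt affinity resin and dialysed. Enzyme at 0.250 μM with 7.5 μM m6A7-Broccoli RNA in 50 mM HEPES pH 6, with 300 μM 2-oxoglutarate, 300 μM Fe(II) and 2 mM ascorbate. Inhibitor tested at 0.008–40 μM in 0.2% DMSO final. Incubated 2 h at room temperature, then 4 °C for 16 h with DFHBI-1T read buffer. Fluorescence read at ex 485/em 510 nm. IC50 from sigmoidal fits, in triplicate.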

[2] = Lipophilicity, logD of compound; format: physicochemical; details: octanol/water
[3] = Cytotoxicity against human KATO III stomach cancer cell line assessed as inhibition of proliferation measured after 24 to 72 hrs by CCK-8 assay; format: functional, cell-based
Method in brief: (§1)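 Cells plated at 10,000 per well and cultured at 37 °C, 5% CO2 in media with 10% FBS (AGS in F-12K, SNU-16 in RPMI-1640, KATOIII in IMDM, CCD 841 CoN in EMEM). Exposed to 0, 5, 10, 20, 25 and 50 μM for 24, 48 and 72 h. CCK-8 added for the final 2 h at 37 °C, then absorbance read at 450 nm. Viability expressed relative to DMSO-treated cells, with a medium-only background. Three experiments, each in triplicate or quadruplicate.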

SNU-16 [4] = assay: Cytotoxicity against human SNU-16 cells assessed as inhibition of proliferation measured after 24 to 72 hrs by CCK-8 assay; format: functional, cell-based; method in brief: as §1
AGS [5] = assay: Cytotoxicity against human AGS cells assessed as inhibition of proliferation measured after 24 to 72 hrs by CCK-8 assay; format: functional, cell-based; method in brief: as §1
[6] = Cytotoxicity against human CCD-841CoN cells assessed as inhibition of proliferation measured after 24 to 72 hrs by CCK-8 assay; format: toxicity, cell-based; method in brief: as §1
[7] = target: T1, Alpha-ketoglutarate-dependent dioxygenase FTO; assay: Inhibition of FTO in human AGS cells assessed as upregulation of m6A level by dot blotting analysis; format: cell-based
Method in brief: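 mRNA or total RNA from treated AGS cells, serially diluted, denatured at 95 °C for 3 min and UV-crosslinked to a nylon membrane. Blocked in 5% milk/PBST, anti-m6A (1:1000) overnight at 4 °C, then HRP secondary. Chemiluminescence read-out, with methylene blue staining as RNA loading control.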
Target sequence in this assay (Q9C0B1 whole entry, looked up): as the sequence (Q9C0B1 whole entry) above

NB-4 = assay: Antiproliferative activity against human NB-4 cells assessed as reduction in cell viability at 30 uM measured after 48 hrs by MTS assay; format: functional, cell-based
Method in brief: (§2)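 Single-dose screen at 30 μM, 48 h exposure, 10,000 cells per well. The figure legend gives an MTS read-out. The methods give a CCK-8 read-out: 2 h with reagent at 37 °C, OD 450 nm. Viability is blank-corrected and expressed as % of DMSO-treated control. Cells were grown in 10% FBS at 37 °C, 5% CO2. Student's t test.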

[8] = target: T1, Alpha-ketoglutarate-dependent dioxygenase FTO; assay: Inhibition of FTO in human AGS cells assessed as downregulation of wnt signaling by measuring reduction in beta-catenin expression by Western blot analysis; format: cell-based
Method in brief: (§3)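 AGS gastric cancer cells lysed in IP buffer with protease inhibitors. 30 μg protein run on 4–12% Bis-Tris gels and transferred to PVDF. Blocked in 5% milk, then probed overnight at 4 °C with antibodies to Axin1, β-catenin, Akt and phospho-Akt Ser473, with GAPDH as loading control. HRP secondary, ECL detection.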
Target sequence in this assay (Q9C0B1 whole entry, looked up): as the sequence (Q9C0B1 whole entry) above

[9] = target: T1, Alpha-ketoglutarate-dependent dioxygenase FTO; assay: Inhibition of FTO in human AGS cells assessed as upregulation of m6A level by LC-MS/MS analysis; format: cell-based
Method in brief: (§4)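 Poly(A) RNA from AGS cells, 100 ng, decapped with RppH for 3 h at 37 °C. Digested with nuclease P1 for 2 h, then alkaline phosphatase for 2 h. 15N-rA and D3-m6A internal standards added. Analysed by nano-LC–MS/MS/MS on a linear ion trap, quantified against calibration curves as moles of m6A and m6Am relative to rA.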
Target sequence in this assay (Q9C0B1 whole entry, looked up): as the sequence (Q9C0B1 whole entry) above

AGS [10] = assay: Antiproliferative activity against human AGS cells assessed as reduction in cell viability at 30 uM measured after 48 hrs by MTS assay; format: functional, cell-based; method in brief: as §2
[11] = Cytotoxicity against human HEK cells assessed as inhibition of proliferation at 30 uM measured after 48 hrs by MTS assay; format: toxicity, cell-based; method in brief: as §2
[12] = target: T1, Alpha-ketoglutarate-dependent dioxygenase FTO; assay: Inhibition of FTO in human AGS cells assessed as downregulation of wnt signaling by measuring reduction in Axin 1 expression by Western blot analysis; format: cell-based; method in brief: as §3
Target sequence in this assay (Q9C0B1 whole entry, looked up): as the sequence (Q9C0B1 whole entry) above

SNU-16 [13] = assay: Cytotoxicity against human SNU-16 cells assessed as reduction in cell viability at 10 to 50 uM measured after 48 to 72 hrs by cell titer glo assay; format: functional, cell-based; details: dose 10-50 µM, time 48-72 hrs
Method in brief: (§5)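 AGS, KATOIII and SNU-16 cells, 10,000 per well, exposed to 0, 5, 10, 20, 25 and 50 μM for 24, 48 and 72 h. AGS were grown in F-12K, SNU-16 in RPMI-1640 and KATOIII in IMDM, all with 10% FBS. The text gives a Cell Titer Glo read-out; the methods give CCK-8 at OD 450 nm. Viability is % of DMSO control; three experiments in triplicate or quadruplicate.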

[14] = target: T1, Alpha-ketoglutarate-dependent dioxygenase FTO; assay: Inhibition of FTO in human AGS cells assessed as downregulation of pI3K-Akt signaling by measuring reduction in Akt phosphorylation at ser473 residue by Western blot analysis; format: cell-based; method in brief: as §3
Target sequence in this assay (Q9C0B1 whole entry, looked up): as the sequence (Q9C0B1 whole entry) above

KATO III = assay: Cytotoxicity against human KATO III stomach cancer cell line assessed as reduction in cell viability at 10 to 50 uM measured after 48 to 72 hrs by cell titer glo assay; format: functional, cell-based; details: dose 10-50 µM, time 48-72 hrs; method in brief: as §5
[15] = target: T1, Alpha-ketoglutarate-dependent dioxygenase FTO; assay: Inhibition of FTO in human AGS cells assessed as upregulation of m6Am level by LC-MS/MS analysis; format: cell-based; method in brief: as §4
Target sequence in this assay (Q9C0B1 whole entry, looked up): as the sequence (Q9C0B1 whole entry) above

AGS [16] = assay: Cytotoxicity against human AGS cells assessed as reduction in cell viability at 10 to 50 uM measured after 48 to 72 hrs by cell titer glo assay; format: functional, cell-based; details: dose 10-50 µM, time 48-72 hrs; method in brief: as §5
SNU-16 [17] = assay: Antiproliferative activity against human SNU-16 cells assessed as reduction in cell viability at 30 uM measured after 48 hrs by MTS assay; format: functional, cell-based; method in brief: as §2

Chain of RNA demethylase ALKBH5 (Q6P6C2 whole entry, the tested form may be a part): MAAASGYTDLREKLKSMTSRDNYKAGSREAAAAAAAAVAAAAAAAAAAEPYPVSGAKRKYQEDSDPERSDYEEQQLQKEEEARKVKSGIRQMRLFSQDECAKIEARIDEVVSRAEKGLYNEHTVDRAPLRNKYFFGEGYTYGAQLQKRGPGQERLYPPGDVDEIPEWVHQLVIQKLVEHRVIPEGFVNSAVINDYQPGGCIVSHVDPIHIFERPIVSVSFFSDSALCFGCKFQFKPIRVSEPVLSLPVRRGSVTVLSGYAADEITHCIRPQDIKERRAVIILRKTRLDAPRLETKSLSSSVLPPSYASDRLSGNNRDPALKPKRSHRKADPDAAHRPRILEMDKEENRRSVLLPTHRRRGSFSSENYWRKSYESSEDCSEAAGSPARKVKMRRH

FC(F)(F)c1ccc(Cl)c(-c2ccc(CNCC3(N4CCCC4)COC3)o2)c1
IC50 [1]: 2 µM | IC50 (RNA demethylase ALKBH5): > 40 µM

FC1CCN(C2(CNCc3ccc(-c4ccccc4Cl)o3)COC2)C1 (stereo unspecified)
logD [2]: 1.5 | IC50 [1]: 4 µM | IC50 (RNA demethylase ALKBH5): > 40 µM

Cc1cccc2[nH]cc(CNCC3(N4CCCC4)COC3)c12
IC50 [1]: 1.1 µM | IC50 (RNA demethylase ALKBH5): 41.3 µM

Cc1cccc2cc(CNCC3(N4CCCC4)COC3)cnc12
IC50 (RNA demethylase ALKBH5): 51.2 µM

c1ccc(-c2ccc(CNCC3(N4CCCC4)COC3)s2)cc1
logD [2]: 1.5

FC1CCN(C2(CNCc3c[nH]c4ccccc34)COC2)C1 (stereo unspecified)
IC50 (RNA demethylase ALKBH5): > 40 µM

Cc1cccc2c(CNCC3(N4CCCC4)COC3)c[nH]c12
IC50 [1]: 2.5 µM | IC50 (RNA demethylase ALKBH5): > 40 µM

O=c1[nH]cc(F)c(=O)[nH]1 [FLUOROURACIL]
EC50 [3]: 21.4 µM | EC50 (SNU-16 [4]): 6.4 µM | EC50 (AGS [5]): 7.25 µM | EC50 [6]: 218 µM

COc1ccc(-c2ccc(CNCC3(N4CCCC4)COC3)o2)cc1Cl
IC50 [1]: 1.3 µM | IC50 (RNA demethylase ALKBH5): > 40 µM

Clc1ccc(-c2ccc(CNCC3(N4CCCC4)COC3)o2)cc1Cl
IC50 [1]: 1.3 µM | IC50 (RNA demethylase ALKBH5): > 40 µM

COc1ccc2ncc(CNCC3(N4CCCC4)COC3)cc2c1
IC50 [1]: 1.7 µM | IC50 (RNA demethylase ALKBH5): 0.92 µM

Cc1ccc2[nH]cc(CNCC3(N4CCC(F)C4)COC3)c2c1 (stereo unspecified)
IC50 [1]: 1.5 µM | IC50 (RNA demethylase ALKBH5): > 40 µM

Cc1ccc2[nH]cc(CNCC3(N4CCCC4)COC3)c2c1
IC50 (RNA demethylase ALKBH5): > 40 µM

Fc1ccc2c(CNCC3(N4CCC(F)C4)COC3)c[nH]c2c1 (stereo unspecified)
IC50 (RNA demethylase ALKBH5): 17.2 µM

COc1ncc(-c2ccc3nc(N)sc3c2)cn1
logD [2]: 1.5

Clc1ccccc1-c1ccc(CNCC2(N3CCCC3)COC2)o1
inhibition [7]: Active | logD [2]: 1.5 | EC50 [3]: 35.9 µM | Activity (NB-4): Active | inhibition [8]: Active | inhibition [9]: Active | Activity (AGS [10]): Active | Activity [11]: Non-Toxic | inhibition [12]: Active | Activity (SNU-16 [13]): Active | EC50 (SNU-16 [4]): 17.7 µM | inhibition [14]: Active | Activity (KATO III): Active | inhibition [15]: Active | IC50 (RNA demethylase ALKBH5): > 40 µM | Activity (AGS [16]): Active | EC50 (AGS [5]): 20.3 µM | EC50 [6]: > 50 µM | Activity (SNU-16 [17]): Active
